The source of these data is paper PMC4418331 (Journal of Clinical Pharmacology, 2015).

The nature of data set [1]: Safety and tolerability assessments. It counts as in vivo, human (postmenopausal women with T2D). As to conditions: for Increase in serum amylase concentration / Increase in serum lipase concentration: mean ± SD. In outline: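 Test compound given subcutaneously once weekly, escalated 0.25 mg for 4 weeks, 0.5 mg for 4 weeks, then 1.0 mg for 5 weeks. A combined oral contraceptive was given once daily for 8 days before escalation and again during the final week. The investigator recorded AEs, both observed and spontaneously reported, with severity graded and relation assessed. Amylase and lipase were measured as change from baseline to end of treatment and to follow-up (5 weeks after last dose), mean ± SD.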

For data set [2] the following is noted: cited from earlier work.
The test system of data set [3] is dipeptidyl peptidase-4 (DPP-4). The note with it: in words; native GLP-1 ref 1; semaglutide ref 12; cited from earlier work.
Setting [4] is: baseline to end of semaglutide treatment.

As for `CC[C@H](C)[C@H](NC(=O)[C@H](Cc1ccccc1)NC(=O)[C@H](CCC(=O)O)NC(=O)[C@H](CCCCNC(=O)COCCOCCNC(=O)COCCOCCNC(=O)CC[C@H](NC(=O)CCCCCCCCCCCCCCCCC(=O)O)C(=O)O)NC(=O)[C@H](C)NC(=O)[C@H](C)NC(=O)[C@H](CCC(N)=O)NC(=O)CNC(=O)[C@H](CCC(=O)O)NC(=O)[C@H](CC(C)C)NC(=O)[C@H](Cc1ccc(O)cc1)NC(=O)[C@H](CO)NC(=O)[C@H](CO)NC(=O)[C@@H](NC(=O)[C@H](CC(=O)O)NC(=O)[C@H](CO)NC(=O)[C@@H](NC(=O)[C@H](Cc1ccccc1)NC(=O)[C@@H](NC(=O)CNC(=O)[C@H](CCC(=O)O)NC(=O)C(C)(C)NC(=O)[C@@H](N)Cc1cnc[nH]1)[C@@H](C)O)[C@@H](C)O)C(C)C)C(=O)N[C@@H](C)C(=O)N[C@@H](Cc1c[nH]c2ccccc12)C(=O)N[C@@H](CC(C)C)C(=O)N[C@H](C(=O)N[C@@H](CCCNC(=N)N)C(=O)NCC(=O)N[C@@H](CCCNC(=N)N)C(=O)NCC(=O)O)C(C)C` [semaglutide], the Subjects reporting diarrhea in data set [1] (6 subjects, all mild or moderate) is listed as 14%. Besides, in data set [1] (FPG at study site and self-measured at home), the “Severe hypoglycemia (ADA classification)” value is listed as “no cases of severe hypoglycemia were reported”. Also, in data set [1] (setting [4]), the “Increase in serum amylase concentration” value was determined as 1.5 ± 15.3 U/L and the “Increase in serum lipase concentration” value came to 9.4 ± 24.3 U/L. Also, in data set [1] (baseline to follow-up), the “Increase in serum amylase concentration” value is listed as 7.0 ± 14.1 U/L and the “Increase in serum lipase concentration” value came to 10.7 ± 32.6 U/L. In data set [1] (in vivo), the Antisemaglutide antibodies entry is listed as “No antisemaglutide antibodies were detected in any subject”; the “Changes in ECG or safety laboratory parameters, including calcitonin” value is “No clinically meaningful changes were observed”; the Pancreatitis result was “No cases of pancreatitis were reported”; the “Serum amylase values ≥3x ULN” value was “No value was ≥3x ULN”. Also, the “Duration of nausea episodes, median” value in data set [1] (min, max: 0.01, 95.6) is on record as 3.9 days. In addition, in data set [1] (s.c. injection), the Injection-site reactions entry is reported as “no injection-site reactions were reported”. Besides, the “Subjects reporting TEAEs” value in data set [1] (whole study (oral contraceptive and semaglutide periods), 38 of 43 subjects) stood at 88%. In data set [1] (whole study, n = 43), the “Serious AEs” value is “No serious AEs were reported”. For the same molecule, the “Reported t1/2” value in data set [2] was 155 to 184 h. Also, in data set [3], the “Degradation by dipeptidyl peptidase-4 (DPP-4)” value is recorded as “less susceptible to degradation by DPP-4”.
As for “Glucagon-like peptide-1 [native GLP-1, reference compound]”, the “Half-life (t1/2)” value in data set [2] (in words) is on record as “very short”. Also, the “Degradation by dipeptidyl peptidase-4 (DPP-4)” value in data set [3] is “rapidly degraded”.
